Data published in ChEMBL document CHEMBL5724801, “EUbOPEN Chemogenomics Library - Multiplex” (2024).
Where “and” joins values, the source holds several entries; their conditions need not be identical. Identical values can stand only once.

Test system: U2OS
Experiment: Multiplex assay against U2OS
Assay type: toxicity, cell-based
Conditions: human
Outline: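 Per cents of healthy-nucleus cells form the tubulin, mitochondrial-mass and membrane-permeability phenotype values. Live cells were stained at seeding with Hoechst33342, BioTracker Green Microtubule Cytoskeleton Dye, MitoTracker Red and Annexin V Alexa Fluor 680. After compound addition they were imaged on a CQ1 microscope at 37°C and 5% CO2, and CellPathfinder machine-learning gating split them into Hoechst high-intensity objects or normal cells, normal cells into healthy, pyknosed or fragmented nuclei, and pyknosed cells into mitotic or apoptotic.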

[1] = 12 h, 1 µM, compound concentration 1 uM
[2] = 12 h, 10 µM, compound concentration 10 uM
[3] = 24 h, 1 µM, compound concentration 1 uM
[4] = 24 h, 10 µM, compound concentration 10 uM
[5] = 48 h, 1 µM, compound concentration 1 uM
[6] = 48 h, 10 µM, compound concentration 10 uM

C=C(C)[C@H]1CN[C@H](C(=O)O)[C@H]1CC(=O)O [KAINIC ACID]
Population Apoptotic (%) [1]: 30.91% and 58.82% | Population Fragmented Nuclei (%) [1]: 1.23% and 1.12% | Population Healthy Nuclei (%) [1]: 87.5% and 89.39% | Population Hoechst High Intensity Objects (%) [1]: 0% | Population Membrane Permeable-Phenotype (%) [1]: 1.41% and 1.88% | Population Mitochondria Different-Phenotype (%) [1]: 0.23% and 4.38% | Population Mitotic Cells (%) [1]: 69.09% and 41.18% | Population Normal (%) [1]: 100% | Population Pyknosed Nuclei (%) [1]: 11.27% and 9.5% | Population Tubulin-Different-Phenotype (%) [1]: 0.7% and 0.62% | Total Cell Count [1]: 488 and 179 | Population Apoptotic (%) [2]: 57.14% and 30.77% | Population Fragmented Nuclei (%) [2]: 0.95% and 4.3% | Population Healthy Nuclei (%) [2]: 89.13% and 81.72% | Population Hoechst High Intensity Objects (%) [2]: 0% | Population Membrane Permeable-Phenotype (%) [2]: 0.27% and 3.29% | Population Mitochondria Different-Phenotype (%) [2]: 0.27% and 4.61% | Population Mitotic Cells (%) [2]: 42.86% and 69.23% | Population Normal (%) [2]: 100% | Population Pyknosed Nuclei (%) [2]: 9.93% and 13.98% | Population Tubulin-Different-Phenotype (%) [2]: 0.53% and 0% | Total Cell Count [2]: 423 and 186 | Population Apoptotic (%) [3]: 37.88% and 41.38% | Population Fragmented Nuclei (%) [3]: 1.93% and 1.32% | Population Healthy Nuclei (%) [3]: 88.3% and 85.96% | Population Hoechst High Intensity Objects (%) [3]: 0% | Population Membrane Permeable-Phenotype (%) [3]: 0.84% and 3.06% | Population Mitochondria Different-Phenotype (%) [3]: 0.17% and 5.61% | Population Mitotic Cells (%) [3]: 62.12% and 58.62% | Population Normal (%) [3]: 100% | Population Pyknosed Nuclei (%) [3]: 9.78% and 12.72% | Population Tubulin-Different-Phenotype (%) [3]: 0.5% and 0.51% | Total Cell Count [3]: 675 and 228 | Population Apoptotic (%) [4]: 43.86% and 44.44% | Population Fragmented Nuclei (%) [4]: 0.5% and 1.63% | Population Healthy Nuclei (%) [4]: 90.02% and 91.02% | Population Hoechst High Intensity Objects (%) [4]: 0% | Population Membrane Permeable-Phenotype (%) [4]: 0.37% and 1.79% | Population Mitochondria Different-Phenotype (%) [4]: 0% and 2.69% | Population Mitotic Cells (%) [4]: 56.14% and 55.56% | Population Normal (%) [4]: 100% | Population Pyknosed Nuclei (%) [4]: 9.48% and 7.35% | Population Tubulin-Different-Phenotype (%) [4]: 0.92% and 0.9% | Total Cell Count [4]: 601 and 245 | Population Apoptotic (%) [5]: 36.05% and 33.33% | Population Fragmented Nuclei (%) [5]: 2.72% and 1.63% | Population Healthy Nuclei (%) [5]: 90.38% and 86.14% | Population Hoechst High Intensity Objects (%) [5]: 0% | Population Membrane Permeable-Phenotype (%) [5]: 0.98% and 1.89% | Population Mitochondria Different-Phenotype (%) [5]: 0.44% and 1.89% | Population Mitotic Cells (%) [5]: 63.95% and 66.67% | Population Normal (%) [5]: 100% | Population Pyknosed Nuclei (%) [5]: 6.89% and 12.23% | Population Tubulin-Different-Phenotype (%) [5]: 0.62% and 0.95% | Population Apoptotic (%) [6]: 44.57% and 57.89% | Population Fragmented Nuclei (%) [6]: 3.7% and 0.47% | Population Healthy Nuclei (%) [6]: 88.18% and 90.59% | Population Hoechst High Intensity Objects (%) [6]: 0% | Population Membrane Permeable-Phenotype (%) [6]: 0.8% and 2.08% | Population Mitochondria Different-Phenotype (%) [6]: 0.2% and 2.08% | Population Mitotic Cells (%) [6]: 55.43% and 42.11% | Population Normal (%) [6]: 100% | Population Pyknosed Nuclei (%) [6]: 8.11% and 8.94% | Population Tubulin-Different-Phenotype (%) [6]: 0.7% and 1.3% | Total Cell Count [6]: 1134 and 425
